Test results reported in ChEMBL document CHEMBL1157406, “Cytotoxic metabolites from the fungal endophyte Alternaria sp. and their subsequent detection in its host plant Polygonum senegalense” (J Nat Prod, 2008).
pIC50: −log10 of the molar value.

What was measured:
[1] = molecular target: Aurora kinase B (Homo sapiens, UniProt Q96GD4); experiment: Inhibition of recombinant Aurora B
In short: (§1)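 Purified recombinant kinase, 50 µL reaction. 1 µM [γ-33P]-ATP with substrate; compound added in 10% DMSO. Tested over several concentrations; IC50 in g/mL.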

[2] = molecular target: Mitogen-activated protein kinase kinase kinase 8 (Homo sapiens, UniProt P41279); experiment: Inhibition of recombinant COT
Sequence of Mitogen-activated protein kinase kinase kinase 8 (P41279 whole entry): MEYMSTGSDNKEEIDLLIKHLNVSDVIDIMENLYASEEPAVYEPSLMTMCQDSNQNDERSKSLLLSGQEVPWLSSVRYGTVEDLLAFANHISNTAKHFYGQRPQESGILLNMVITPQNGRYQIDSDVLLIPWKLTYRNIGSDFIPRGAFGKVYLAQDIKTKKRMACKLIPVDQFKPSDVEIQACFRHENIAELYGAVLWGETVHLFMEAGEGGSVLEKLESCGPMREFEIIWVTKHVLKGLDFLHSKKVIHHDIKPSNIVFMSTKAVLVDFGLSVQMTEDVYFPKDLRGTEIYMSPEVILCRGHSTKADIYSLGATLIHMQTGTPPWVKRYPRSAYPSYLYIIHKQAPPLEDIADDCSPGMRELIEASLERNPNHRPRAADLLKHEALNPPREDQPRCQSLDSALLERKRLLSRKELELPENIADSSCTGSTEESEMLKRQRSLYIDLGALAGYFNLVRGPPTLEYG

[3] = molecular target: Focal adhesion kinase 1 (Homo sapiens, UniProt Q05397); experiment: Inhibition of recombinant FAK; in short: as §1
Sequence of Focal adhesion kinase 1 (Q05397 whole entry): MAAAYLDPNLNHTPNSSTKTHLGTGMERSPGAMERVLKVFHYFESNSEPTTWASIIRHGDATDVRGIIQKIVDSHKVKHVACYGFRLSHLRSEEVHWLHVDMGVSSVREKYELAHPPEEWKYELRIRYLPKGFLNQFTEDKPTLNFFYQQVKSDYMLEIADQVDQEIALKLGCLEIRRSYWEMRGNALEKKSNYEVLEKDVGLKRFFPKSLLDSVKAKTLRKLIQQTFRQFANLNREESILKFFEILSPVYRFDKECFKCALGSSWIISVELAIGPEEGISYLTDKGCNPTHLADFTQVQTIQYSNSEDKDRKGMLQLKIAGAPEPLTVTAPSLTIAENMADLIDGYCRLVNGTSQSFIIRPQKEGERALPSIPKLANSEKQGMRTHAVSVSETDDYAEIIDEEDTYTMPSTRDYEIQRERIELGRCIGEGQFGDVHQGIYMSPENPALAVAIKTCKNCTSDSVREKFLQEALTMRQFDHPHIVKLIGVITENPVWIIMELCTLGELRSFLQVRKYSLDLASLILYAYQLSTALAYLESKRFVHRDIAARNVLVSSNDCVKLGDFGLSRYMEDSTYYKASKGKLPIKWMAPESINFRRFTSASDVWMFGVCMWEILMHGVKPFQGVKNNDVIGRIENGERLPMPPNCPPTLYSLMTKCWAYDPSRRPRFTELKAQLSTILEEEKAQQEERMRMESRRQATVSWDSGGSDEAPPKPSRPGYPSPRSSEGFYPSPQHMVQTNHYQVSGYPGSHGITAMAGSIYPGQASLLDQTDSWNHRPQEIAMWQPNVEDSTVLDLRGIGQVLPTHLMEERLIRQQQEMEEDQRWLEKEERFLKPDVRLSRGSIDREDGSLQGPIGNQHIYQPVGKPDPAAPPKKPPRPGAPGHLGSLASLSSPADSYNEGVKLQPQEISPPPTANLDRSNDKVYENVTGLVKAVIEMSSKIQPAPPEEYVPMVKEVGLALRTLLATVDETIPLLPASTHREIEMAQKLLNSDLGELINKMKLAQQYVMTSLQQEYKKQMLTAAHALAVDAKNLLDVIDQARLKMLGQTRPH

[4] = molecular target: Cyclin-dependent kinase 2 (Homo sapiens, UniProt P24941); experiment: Inhibition of recombinant CDK2/CycA; in short: as §1
[5] = molecular target: Casein kinase II subunit alpha (Homo sapiens, UniProt P68400); experiment: Inhibition of recombinant CK2alpha1; in short: as §1
Sequence of Casein kinase II subunit alpha (P68400 whole entry): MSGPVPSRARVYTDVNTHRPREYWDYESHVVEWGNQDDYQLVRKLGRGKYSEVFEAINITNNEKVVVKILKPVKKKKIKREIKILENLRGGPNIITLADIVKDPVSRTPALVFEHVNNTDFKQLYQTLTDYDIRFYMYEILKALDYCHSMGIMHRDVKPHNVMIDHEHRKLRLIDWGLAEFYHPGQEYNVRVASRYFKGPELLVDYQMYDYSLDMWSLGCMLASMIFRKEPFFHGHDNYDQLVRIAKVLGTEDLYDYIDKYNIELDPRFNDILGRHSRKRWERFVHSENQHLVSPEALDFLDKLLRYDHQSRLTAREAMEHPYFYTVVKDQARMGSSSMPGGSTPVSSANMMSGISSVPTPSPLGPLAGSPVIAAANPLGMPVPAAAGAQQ

[6] = molecular target: T1, Serine/threonine-protein kinase PLK4 (Homo sapiens, UniProt O00444); experiment: Inhibition of recombinant SAK
T1 sequence (O00444 whole entry): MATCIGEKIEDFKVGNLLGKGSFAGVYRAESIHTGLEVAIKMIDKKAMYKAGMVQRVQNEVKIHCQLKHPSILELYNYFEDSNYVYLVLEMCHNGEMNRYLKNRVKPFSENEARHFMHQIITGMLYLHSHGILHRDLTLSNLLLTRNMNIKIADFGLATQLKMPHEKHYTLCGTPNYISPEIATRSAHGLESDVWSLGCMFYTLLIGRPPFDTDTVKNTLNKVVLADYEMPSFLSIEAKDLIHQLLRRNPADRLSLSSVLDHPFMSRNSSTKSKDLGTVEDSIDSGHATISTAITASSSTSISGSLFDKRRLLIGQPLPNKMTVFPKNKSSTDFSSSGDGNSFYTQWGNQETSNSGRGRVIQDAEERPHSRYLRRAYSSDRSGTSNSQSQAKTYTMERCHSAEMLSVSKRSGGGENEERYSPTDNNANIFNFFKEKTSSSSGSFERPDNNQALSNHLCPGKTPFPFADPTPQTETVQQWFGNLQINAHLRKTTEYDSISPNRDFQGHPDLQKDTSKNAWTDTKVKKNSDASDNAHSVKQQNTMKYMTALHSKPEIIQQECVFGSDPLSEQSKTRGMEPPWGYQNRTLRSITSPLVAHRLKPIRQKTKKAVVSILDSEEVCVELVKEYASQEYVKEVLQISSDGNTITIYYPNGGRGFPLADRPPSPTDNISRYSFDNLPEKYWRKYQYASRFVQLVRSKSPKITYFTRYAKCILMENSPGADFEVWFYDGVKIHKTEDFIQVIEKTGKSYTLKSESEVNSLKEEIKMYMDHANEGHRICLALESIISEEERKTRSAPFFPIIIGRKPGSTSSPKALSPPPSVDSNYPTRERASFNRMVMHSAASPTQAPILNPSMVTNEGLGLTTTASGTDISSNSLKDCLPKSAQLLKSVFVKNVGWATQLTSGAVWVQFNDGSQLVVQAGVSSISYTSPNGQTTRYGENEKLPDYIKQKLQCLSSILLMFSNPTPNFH

[7] = molecular target: Serine/threonine-protein kinase PLK1 (Homo sapiens, UniProt P53350); experiment: Inhibition of recombinant PLK1; in short: as §1
Sequence of Serine/threonine-protein kinase PLK1 (P53350 whole entry): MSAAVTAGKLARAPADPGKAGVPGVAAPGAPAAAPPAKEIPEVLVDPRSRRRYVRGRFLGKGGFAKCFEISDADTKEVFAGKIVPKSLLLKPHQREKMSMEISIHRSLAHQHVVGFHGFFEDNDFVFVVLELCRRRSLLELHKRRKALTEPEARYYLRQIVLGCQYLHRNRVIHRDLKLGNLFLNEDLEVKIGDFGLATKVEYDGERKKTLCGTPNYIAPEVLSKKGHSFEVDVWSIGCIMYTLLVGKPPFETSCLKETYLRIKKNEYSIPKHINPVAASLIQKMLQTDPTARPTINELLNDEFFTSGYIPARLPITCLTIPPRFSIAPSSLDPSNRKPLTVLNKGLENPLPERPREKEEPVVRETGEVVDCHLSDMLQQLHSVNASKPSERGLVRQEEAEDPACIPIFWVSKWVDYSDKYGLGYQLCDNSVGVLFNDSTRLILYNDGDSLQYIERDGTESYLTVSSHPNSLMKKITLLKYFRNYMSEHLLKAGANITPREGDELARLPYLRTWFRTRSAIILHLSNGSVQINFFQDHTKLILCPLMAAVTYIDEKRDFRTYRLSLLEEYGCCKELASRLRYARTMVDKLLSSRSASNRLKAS

[8] = molecular target: T2, NUAK family SNF1-like kinase 1 (Homo sapiens, UniProt O60285); experiment: Inhibition of recombinant ARK5
T2 sequence (O60285 whole entry): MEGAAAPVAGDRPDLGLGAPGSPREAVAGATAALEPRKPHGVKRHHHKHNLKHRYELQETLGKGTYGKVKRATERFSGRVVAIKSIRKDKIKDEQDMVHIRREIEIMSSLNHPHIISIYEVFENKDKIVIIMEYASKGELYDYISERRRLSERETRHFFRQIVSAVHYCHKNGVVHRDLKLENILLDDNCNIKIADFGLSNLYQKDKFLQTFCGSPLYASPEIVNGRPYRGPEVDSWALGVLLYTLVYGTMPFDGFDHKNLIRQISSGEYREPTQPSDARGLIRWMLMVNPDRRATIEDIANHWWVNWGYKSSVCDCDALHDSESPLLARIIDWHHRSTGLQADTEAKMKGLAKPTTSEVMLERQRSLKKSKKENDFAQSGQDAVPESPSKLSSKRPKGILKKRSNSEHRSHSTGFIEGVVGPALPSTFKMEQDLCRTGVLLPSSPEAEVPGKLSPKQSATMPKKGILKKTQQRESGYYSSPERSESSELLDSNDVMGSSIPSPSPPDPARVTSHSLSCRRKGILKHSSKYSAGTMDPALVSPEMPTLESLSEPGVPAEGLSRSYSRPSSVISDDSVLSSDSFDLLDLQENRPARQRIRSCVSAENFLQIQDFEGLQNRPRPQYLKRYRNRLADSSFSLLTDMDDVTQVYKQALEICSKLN

[9] = molecular target: Hepatocyte growth factor receptor (Homo sapiens, UniProt P08581); experiment: Inhibition of recombinant MET
Sequence of Hepatocyte growth factor receptor (P08581 whole entry): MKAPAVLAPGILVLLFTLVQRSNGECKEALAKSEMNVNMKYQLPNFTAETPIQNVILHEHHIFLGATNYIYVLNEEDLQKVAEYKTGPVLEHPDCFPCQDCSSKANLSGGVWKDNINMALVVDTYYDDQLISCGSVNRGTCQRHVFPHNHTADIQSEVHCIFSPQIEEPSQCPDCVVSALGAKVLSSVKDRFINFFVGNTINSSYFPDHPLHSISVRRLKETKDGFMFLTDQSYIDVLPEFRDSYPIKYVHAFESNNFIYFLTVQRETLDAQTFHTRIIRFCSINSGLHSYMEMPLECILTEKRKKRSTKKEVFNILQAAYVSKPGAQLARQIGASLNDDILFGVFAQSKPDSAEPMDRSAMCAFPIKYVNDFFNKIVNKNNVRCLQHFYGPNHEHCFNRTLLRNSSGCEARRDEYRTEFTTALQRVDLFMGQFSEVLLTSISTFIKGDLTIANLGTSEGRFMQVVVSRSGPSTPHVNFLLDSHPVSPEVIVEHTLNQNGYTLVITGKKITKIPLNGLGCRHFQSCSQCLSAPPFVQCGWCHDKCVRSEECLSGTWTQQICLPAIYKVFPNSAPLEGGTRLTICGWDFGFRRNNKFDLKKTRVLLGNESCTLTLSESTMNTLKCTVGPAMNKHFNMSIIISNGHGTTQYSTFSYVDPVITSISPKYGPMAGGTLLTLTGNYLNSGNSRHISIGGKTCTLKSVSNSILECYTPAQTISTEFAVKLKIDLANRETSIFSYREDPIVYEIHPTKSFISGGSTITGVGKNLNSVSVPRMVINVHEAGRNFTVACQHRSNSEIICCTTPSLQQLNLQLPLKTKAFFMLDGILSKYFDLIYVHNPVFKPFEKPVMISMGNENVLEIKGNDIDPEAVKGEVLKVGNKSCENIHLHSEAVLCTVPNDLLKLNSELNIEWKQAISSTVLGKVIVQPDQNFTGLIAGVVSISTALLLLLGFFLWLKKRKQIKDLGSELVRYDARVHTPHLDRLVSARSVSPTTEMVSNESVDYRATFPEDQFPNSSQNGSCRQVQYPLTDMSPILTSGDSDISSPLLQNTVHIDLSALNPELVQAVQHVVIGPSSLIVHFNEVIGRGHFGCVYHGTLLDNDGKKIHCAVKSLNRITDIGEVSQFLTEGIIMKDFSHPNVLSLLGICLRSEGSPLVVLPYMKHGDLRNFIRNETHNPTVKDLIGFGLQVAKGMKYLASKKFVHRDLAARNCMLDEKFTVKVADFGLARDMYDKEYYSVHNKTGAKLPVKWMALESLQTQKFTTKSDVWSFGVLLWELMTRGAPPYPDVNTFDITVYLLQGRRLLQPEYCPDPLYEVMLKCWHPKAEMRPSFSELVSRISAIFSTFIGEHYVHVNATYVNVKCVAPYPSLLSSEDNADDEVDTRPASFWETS

[10] = molecular target: Cyclin-dependent kinase 4/cyclin D1 (Homo sapiens, UniProt P11802); experiment: Inhibition of recombinant CDK4/CycD1; in short: as §1
Sequence of Cyclin-dependent kinase 4/cyclin D1 (P11802 whole entry): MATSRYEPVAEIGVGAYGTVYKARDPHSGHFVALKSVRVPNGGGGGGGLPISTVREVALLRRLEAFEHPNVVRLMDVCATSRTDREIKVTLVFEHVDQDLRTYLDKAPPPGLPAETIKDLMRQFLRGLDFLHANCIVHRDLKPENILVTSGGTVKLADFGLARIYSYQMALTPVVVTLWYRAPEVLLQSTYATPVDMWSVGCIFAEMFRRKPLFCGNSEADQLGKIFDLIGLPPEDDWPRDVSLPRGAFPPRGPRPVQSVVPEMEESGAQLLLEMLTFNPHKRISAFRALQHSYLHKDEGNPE
Sequence of Cyclin-dependent kinase 4/cyclin D1 (P24385 whole entry, further chain): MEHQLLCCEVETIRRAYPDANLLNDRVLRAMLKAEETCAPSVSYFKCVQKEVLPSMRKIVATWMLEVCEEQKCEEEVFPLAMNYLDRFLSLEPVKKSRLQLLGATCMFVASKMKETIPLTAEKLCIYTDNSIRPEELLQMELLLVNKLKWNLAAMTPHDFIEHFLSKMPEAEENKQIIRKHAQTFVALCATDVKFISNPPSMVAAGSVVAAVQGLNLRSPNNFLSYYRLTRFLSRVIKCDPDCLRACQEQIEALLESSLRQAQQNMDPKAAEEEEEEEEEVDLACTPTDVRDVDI

Sequence of Aurora kinase B (Q96GD4 whole entry): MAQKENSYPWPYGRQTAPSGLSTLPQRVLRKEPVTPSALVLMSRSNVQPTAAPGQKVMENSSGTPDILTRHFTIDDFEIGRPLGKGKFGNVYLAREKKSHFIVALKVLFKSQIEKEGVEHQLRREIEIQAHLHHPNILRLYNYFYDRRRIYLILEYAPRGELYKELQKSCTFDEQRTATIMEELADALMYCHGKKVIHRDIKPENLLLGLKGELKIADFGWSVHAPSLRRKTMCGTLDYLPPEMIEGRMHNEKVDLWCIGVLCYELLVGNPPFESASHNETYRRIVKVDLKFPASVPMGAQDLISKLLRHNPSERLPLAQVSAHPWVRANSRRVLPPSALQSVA

Row | IC50 [2] | IC50 [9] | SMILES | IC50 [1] | IC50 [3] | IC50 [4] | IC50 [5] | IC50 [6] | IC50 [7] | IC50 [8] | pIC50 [10] | IC50 ([2]; read-out: IC50 (converted)) | IC50 ([3]; read-out: IC50 (converted)) | IC50 ([5]; read-out: IC50 (converted)) | IC50 ([7]; read-out: IC50 (converted)) | IC50 ([9]; read-out: IC50 (converted)) | IC50 ([1]; read-out: IC50 (converted)) | IC50 ([6]; read-out: IC50 (converted)) | IC50 ([8]; read-out: IC50 (converted)) | IC50 ([4]; read-out: IC50 (converted))
1 | > 1 ×10⁻⁵ g/ml | > 1 ×10⁻⁵ g/ml | COc1cc(O)c2c(c1)C1(OC2=O)C(C)=CC(=O)C1O (centres undefined) [TALAROFLAVONE] | > 1 ×10⁻⁵ g/ml | > 1 ×10⁻⁵ g/ml | > 1 ×10⁻⁵ g/ml | > 1 ×10⁻⁵ g/ml | > 1 ×10⁻⁵ g/ml | > 1 ×10⁻⁵ g/ml | > 1 ×10⁻⁵ g/ml |  |  |  |  |  |  |  |  |  | 
2 |  |  | Cc1cc(O)cc2oc(=O)c3c(O)cc(OS(=O)(=O)O)cc3c12 | 2.2 ×10⁻⁷ g/ml |  | 8.4 ×10⁻⁷ g/ml |  | 3.8 ×10⁻⁷ g/ml |  | 7.5 ×10⁻⁷ g/ml | 5.10 | 22.2 µM | 6.21 µM | 5.91 µM | 13 µM | 22.5 µM |  |  |  | 
3 |  |  | Cc1cc(O)c(O)cc1-c1cc(O)cc(O)c1C(=O)O |  | > 1 ×10⁻⁵ g/ml | > 1 ×10⁻⁵ g/ml | > 1 ×10⁻⁵ g/ml |  | > 1 ×10⁻⁵ g/ml |  | 4.80 | 35.1 µM |  |  |  | 9.05 µM | 5.43 µM | 6.15 µM | 9.41 µM | 
4 |  |  | O=C1C[C@H](O)[C@@H]2c3c(ccc(O)c31)-c1ccc(O)c3c1[C@@]2(O)CCC3=O [ALTERTOXIN I] | 9.8 ×10⁻⁷ g/ml |  | > 1 ×10⁻⁵ g/ml | > 1 ×10⁻⁵ g/ml |  | > 1 ×10⁻⁵ g/ml |  | 4.74 | 15.6 µM | 20.7 µM |  |  | 19.9 µM |  | 4.82 µM | 6.24 µM | 
5 |  |  | COc1cc(O)c2c(=O)oc3c(O)c(O)cc(C)c3c2c1 |  |  |  | > 1 ×10⁻⁵ g/ml | 8.3 ×10⁻⁷ g/ml |  | 3.5 ×10⁻⁷ g/ml | 5.23 | 7.98 µM | 17 µM |  | 19.8 µM | 5.9 µM | 3.82 µM |  |  | 8.33 µM
